Test results reported in ChEMBL document CHEMBL1139506, “Effect on K(ATP) channel activation properties and tissue selectivity of the nature of the substituent in the 7- and the 3-position of 4H-1,2,4-benzothiadiazine 1,1-dioxides” (J Med Chem, 2005).

Experiments:
Rattus norvegicus [1] = species: Rattus norvegicus; assay: ED50/IC50 ratio was determined; assay type: functional
Rattus norvegicus [2] = species: Rattus norvegicus; assay: Concentration required for relaxation of the 30 mM KCl-induced contraction of rat aortic rings (n=4); assay type: functional; details: Aorta, read-out: ED50 (the source's name)
In short: (§1)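 Endothelium-denuded transverse aortic rings (3-4 mm) from fed Wistar rats (180-200 g); isometric tension by force transducer. After 60 min equilibration, contracted with 30 mM KCl; at stable tension, drug added cumulatively until maximal relaxation or up to 0.3 mM. Relaxation expressed as % of KCl contraction; ED50 (50% inhibition of KCl plateau) from dose curves; mean ± SEM (n).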

Rattus norvegicus [3] = species: Rattus norvegicus; assay: Concentration required for 50% inhibition of insulin release in rat pancreatic B-cells; assay type: functional, cell-based
Rattus norvegicus [4] = species: Rattus norvegicus; assay: Effect on insulin secretion from rat pancreatic islets at 10 uM concentration (n=14); assay type: functional
In short: (§2)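 Islets isolated by collagenase from fed Wistar rats (180-220 g); groups of 10 preincubated 30 min, 37 °C, in bicarbonate salt medium with 2.8 mM glucose, 0.5% dialyzed albumin, O2/CO2 95:5. Then incubated 90 min, 37 °C, with 16.7 mM glucose plus drug. Insulin measured by radioimmunoassay against rat insulin standard; expressed as % of drug-free 16.7 mM glucose control; mean ± SEM (n).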

Rattus norvegicus [5] = species: Rattus norvegicus; assay: Effect on insulin secretion from rat pancreatic islets at 50 uM concentration (n=12); assay type: functional; in short: as §2
Rattus norvegicus [6] = species: Rattus norvegicus; assay: Effect on insulin secretion from rat pancreatic islets at 1 uM concentration (n=16); assay type: functional; in short: as §2
Rattus norvegicus [7] = species: Rattus norvegicus; assay: Concentration required for relaxation of the 30 mM KCl-induced contraction of rat aortic rings; Precipitate; assay type: functional; details: Aorta; in short: as §1
Rattus norvegicus [8] = species: Rattus norvegicus; assay: Effect on insulin secretion from rat pancreatic islets at 10 uM concentration (n=16); assay type: functional; in short: as §2
Rattus norvegicus [9] = species: Rattus norvegicus; assay: Concentration required for relaxation of the 30 mM KCl-induced contraction of rat aortic rings; assay type: functional; details: Aorta; in short: as §1
Rattus norvegicus [10] = species: Rattus norvegicus; assay: Concentration giving 50% relaxation of the 30 mM KCl-induced contraction of rat aortic rings (n=8); assay type: functional, Aorta; details: read-out: ED50 (the source's name); in short: as §1
Rattus norvegicus [11] = species: Rattus norvegicus; assay: Effect on insulin secretion from rat pancreatic islets at 10 uM concentration (n=23); assay type: functional; in short: as §2
Rattus norvegicus [12] = species: Rattus norvegicus; assay: Effect on insulin secretion from rat pancreatic islets at 50 uM concentration (n=23); assay type: functional; in short: as §2
Rattus norvegicus [13] = species: Rattus norvegicus; assay: Effect on insulin secretion from rat pancreatic islets at 1 uM concentration (n=19); assay type: functional; in short: as §2
Rattus norvegicus [14] = species: Rattus norvegicus; assay: Effect on insulin secretion from rat pancreatic islets at 50 uM concentration (n=16); assay type: functional; in short: as §2
Rattus norvegicus [15] = species: Rattus norvegicus; assay: Concentration giving 50% relaxation of the 30 mM KCl-induced contraction of rat aortic rings (n=6); assay type: functional; details: Aorta, read-out: ED50 (the source's name); in short: as §1
Rattus norvegicus [16] = species: Rattus norvegicus; assay: Effect on insulin secretion from rat pancreatic islets at 10 uM concentration (n=15); assay type: functional; in short: as §2
Rattus norvegicus [17] = species: Rattus norvegicus; assay: Effect on insulin secretion from rat pancreatic islets at 1 uM concentration (n=14); assay type: functional; in short: as §2
Rattus norvegicus [18] = species: Rattus norvegicus; assay: Concentration giving 50% relaxation of the 30 mM KCl-induced contraction of rat aortic rings (n=10); assay type: functional; details: Aorta, read-out: ED50 (the source's name); in short: as §1
Rattus norvegicus [19] = species: Rattus norvegicus; assay: Effect on insulin secretion from rat pancreatic islets at 1 uM concentration (n=22); assay type: functional; in short: as §2
Rattus norvegicus [20] = species: Rattus norvegicus; assay: Effect on insulin secretion from rat pancreatic islets at 10 uM concentration (n=22); assay type: functional; in short: as §2
Rattus norvegicus [21] = species: Rattus norvegicus; assay: Effect on insulin secretion from rat pancreatic islets at 50 uM concentration (n=14); assay type: functional; in short: as §2
Rattus norvegicus [22] = species: Rattus norvegicus; assay: Concentration giving 50% relaxation of the 30 mM KCl-induced contraction of rat aortic rings (n=7); assay type: functional; details: Aorta, read-out: ED50 (the source's name); in short: as §1
Rattus norvegicus [23] = species: Rattus norvegicus; assay: Effect on insulin secretion from rat pancreatic islets at 50 uM concentration (n=13); assay type: functional; in short: as §2
[24] = Ionization constant was determined; assay type: physicochemical
In short: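 Ionization constant found by UV spectroscopy in aqueous buffers spanning pH 5 to 12; pKa calculated with the Debye-Hückel equation at the absorbance maximum of the basic form.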

Rattus norvegicus [25] = species: Rattus norvegicus; assay: Effect on insulin secretion from rat pancreatic islets at 10 uM concentration (n=37); assay type: functional
Rattus norvegicus [26] = species: Rattus norvegicus; assay: Effect on insulin secretion from rat pancreatic islets at 10 uM concentration (n=21); assay type: functional; in short: as §2
Rattus norvegicus [27] = species: Rattus norvegicus; assay: Effect on insulin secretion from rat pancreatic islets at 50 uM concentration (n=21); assay type: functional; in short: as §2
Rattus norvegicus [28] = species: Rattus norvegicus; assay: Concentration giving 50% relaxation of the 30 mM KCl-induced contraction of rat aortic rings (n=11); details: Aorta, read-out: ED50
Rattus norvegicus [29] = species: Rattus norvegicus; assay: Effect on insulin secretion from rat pancreatic islets at 1 uM concentration (n=15); assay type: functional; in short: as §2
Rattus norvegicus [30] = species: Rattus norvegicus; assay: Effect on insulin secretion from rat pancreatic islets at 10 uM concentration (n=24); assay type: functional; in short: as §2
Rattus norvegicus [31] = species: Rattus norvegicus; assay: Effect on insulin secretion from rat pancreatic islets at 50 uM concentration (n=11); assay type: functional; in short: as §2
Rattus norvegicus [32] = species: Rattus norvegicus; assay: Effect on insulin secretion from rat pancreatic islets at 1 uM concentration (n=23); assay type: functional; in short: as §2

## CCCNC1=NS(=O)(=O)c2cc(OC)ccc2N1
Rattus norvegicus [1]
  Ratio: >34
Rattus norvegicus [2]
  EC50: > 300 µM
Rattus norvegicus [3]
  IC50: 8.9 µM
Rattus norvegicus [4]
  Residual insulin release: 47.4%
Rattus norvegicus [5]
  Residual insulin release: 6.3%
Rattus norvegicus [6]
  Residual insulin release: 101.7%

## CCC(C)NC1=NS(=O)(=O)c2ccccc2N1 (stereo unspecified)
Rattus norvegicus [7]
  ED50: Precipitate
Rattus norvegicus [8]
  Residual insulin release: 42.7%
Rattus norvegicus [6]
  Residual insulin release: 90.4%

## CCNC1=NS(=O)(=O)c2cc(S(C)(=O)=O)ccc2N1
Rattus norvegicus [2]
  EC50: > 300 µM
Rattus norvegicus [8]
  Residual insulin release: 91.6%

## CC(C)C(C)NC1=NS(=O)(=O)c2cnccc2N1 (stereo unspecified)
Rattus norvegicus [9]
  IC50: 154 µM
Rattus norvegicus [1]
  Ratio: 35
Rattus norvegicus [10]
  EC50: 154 µM
Rattus norvegicus [11]
  Residual insulin release: 13.7%
Rattus norvegicus [12]
  Residual insulin release: 8.6%
Rattus norvegicus [13]
  Residual insulin release: 70.5%

## O=S1(=O)N=C(NC2CCC2)Nc2ccccc21
Rattus norvegicus [7]
  ED50: Insoluble
Rattus norvegicus [4]
  Residual insulin release: 29.8%
Rattus norvegicus [6]
  Residual insulin release: 79.9%

## CC(C)NC1=NS(=O)(=O)c2cc(C(=O)O)ccc2N1
Rattus norvegicus [2]
  EC50: > 300 µM
Rattus norvegicus [11]
  Residual insulin release: 96.6%
Rattus norvegicus [14]
  Residual insulin release: 98.6%

## COc1ccc2c(c1)S(=O)(=O)NC(NC1CCC1)=N2
Rattus norvegicus [1]
  Ratio: 72
Rattus norvegicus [15]
  EC50: 157 µM
Rattus norvegicus [3]
  IC50: 2.2 µM
Rattus norvegicus [16]
  Residual insulin release: 14.1%
Rattus norvegicus [5]
  Residual insulin release: 4%
Rattus norvegicus [17]
  Residual insulin release: 71.3%

## CCC(C)NC1=NS(=O)(=O)c2cc(C)ccc2N1 (stereo unspecified)
Rattus norvegicus [1]
  Ratio: 1.4
Rattus norvegicus [18]
  EC50: 15.5 µM
Rattus norvegicus [3]
  IC50: 11.2 µM
Rattus norvegicus [11]
  Residual insulin release: 50.7%
Rattus norvegicus [19]
  Residual insulin release: 93.6%

## CCCNC1=NS(=O)(=O)c2cc(C(F)(F)F)ccc2N1
Rattus norvegicus [2]
  EC50: 2.9 µM
Rattus norvegicus [20]
  Residual insulin release: 77.9%
Rattus norvegicus [21]
  Residual insulin release: 52%

## CCCNC1=NS(=O)(=O)c2cc([N+](=O)[O-])ccc2N1
Rattus norvegicus [22]
  EC50: 15.7 µM
Rattus norvegicus [14]
  Residual insulin release: 88.9%

## O=[N+]([O-])c1ccc2c(c1)S(=O)(=O)NC(NC1CCC1)=N2
Rattus norvegicus [2]
  EC50: 13.8 µM
Rattus norvegicus [23]
  Residual insulin release: 59.6%

## CCCCCc1ccc2c(c1)S(=O)(=O)NC(NCC)=N2
Rattus norvegicus [2]
  EC50: 6.6 µM
Rattus norvegicus [8]
  Residual insulin release: 104%

## CC(C)NC1=NS(=O)(=O)c2cc([N+](=O)[O-])ccc2N1
[24]
  pKa: 7.91
Rattus norvegicus [2]
  EC50: 23.1 µM
Rattus norvegicus [25]
  Residual insulin release: 64%
Rattus norvegicus [21]
  Residual insulin release: 4.8%

## CCCNC1=NS(=O)(=O)c2ccccc2N1
Rattus norvegicus [2]
  EC50: > 300 µM
Rattus norvegicus [26]
  Residual insulin release: 54.2%
Rattus norvegicus [6]
  Residual insulin release: 93.8%

## CC(C)NC1=NS(=O)(=O)c2cc(C#N)ccc2N1
[24]
  pKa: 8.56
Rattus norvegicus [2]
  EC50: 42.7 µM
Rattus norvegicus [16]
  Residual insulin release: 82.2%
Rattus norvegicus [27]
  Residual insulin release: 23.5%

## CC1=Nc2ccc(Cl)cc2S(=O)(=O)N1 [DIAZOXIDE]
Rattus norvegicus [1]
  Ratio: 1
Rattus norvegicus [28]
  EC50: 22.4 µM
Rattus norvegicus [3]
  IC50: 22.6 µM
Rattus norvegicus [8]
  Residual insulin release: 73.9%
Rattus norvegicus [14]
  Residual insulin release: 26.7%
Rattus norvegicus [29]
  Residual insulin release: 87.5%

## Cc1ccc2c(c1)S(=O)(=O)NC(NC1CCC1)=N2
Rattus norvegicus [1]
  Ratio: 10
Rattus norvegicus [2]
  EC50: 58.4 µM
Rattus norvegicus [3]
  IC50: 5.6 µM
Rattus norvegicus [30]
  Residual insulin release: 19.7%
Rattus norvegicus [31]
  Residual insulin release: 3.7%
Rattus norvegicus [32]
  Residual insulin release: 99.5%

## CCC(C)NC1=NS(=O)(=O)c2cc(C(=O)O)ccc2N1 (stereo unspecified)
Rattus norvegicus [2]
  EC50: > 300 µM
Rattus norvegicus [11]
  Residual insulin release: 93%
Rattus norvegicus [14]
  Residual insulin release: 91.2%

## CC(C)NC1=NS(=O)(=O)c2cc(S(C)(=O)=O)ccc2N1
Rattus norvegicus [2]
  EC50: 127 µM
Rattus norvegicus [16]
  Residual insulin release: 90.5%
